The species named for experiment [1] is Cavia porcellus. Description: Parasympatholytic activity was assessed from the ability to inhibit electrically stimulated contraction of isolated guinea pig ileum at 4 mg/L of base. The format is functional. Put shortly: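 Electrically stimulated isolated guinea pig ileum, in which tension arises from stimulated acetylcholine release from postganglionic parasympathetic nerve terminals. After about 60 min equilibration, contractile tension was measured just before and during the steady-state response to test drug at 4 mg/L, calculated as free base.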

The test system of experiment [2] is Canis familiaris. In words: Evaluated for ouabain-induced arrhythmia in anesthetized adult male mongrel dogs. Administered intravenously. The class given is functional, Canis lupus familiaris. The procedure, abridged:
(§1)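 Adult male mongrel dogs (10–17 kg) anesthetized with pentobarbital (30 mg/kg iv) and intubated with spontaneous respiration. ECG lead II recorded. Ouabain given iv as boluses: 40 μg/kg, then 20 μg/kg at 30 min, then 10 μg/kg every 15 min until a stable ventricular arrhythmia (>95% ectopic ventricular complexes). Test drug given iv, doses calculated as free base.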

The species entered for experiment [3] is Cavia porcellus. In words: Anticholinergic activity is assessed in guinea pig ileum at 30 uM. The note with it: read-out: pA2 (converted). The format is functional, organism-based. The procedure, abridged: (§2)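 Isolated guinea pig ileum contracted with methacholine. Tissue washed between increasing methacholine concentrations. A single antagonist dose was given 15 min before each methacholine concentration. Methacholine EC50 (50% of maximal response) was found per muscle with and without antagonist. pA2 = −log KB, where KB = [antagonist]/((EC50 with/EC50 without) − 1). Doses calculated as free base.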

The species entered for experiment [4] is Cavia porcellus. Description: Anticholinergic activity is assessed in guinea pig ileum at 30 uM. The note with it: read-out: pA2 (converted).
The subject of experiment [5] is Canis familiaris. Description: Compound was evaluated for ouabain-induced arrhythmia in anesthetized adult male mongrel dogs. Both ouabain and compound are administered intravenously; NA = inactive up to 30 mg/kg. Also on record: dose 30 mg/kg. The note with it: Canis lupus familiaris. The format is functional, organism-based. The procedure, abridged: as §1
The species named for experiment [6] is Cavia porcellus. In words: Anticholinergic activity is assessed in guinea pig ileum at 50 uM. The format is functional. The note with it: read-out: pA2 (converted). The procedure, abridged: as §2
The test system of experiment [7] is Canis familiaris. In words: Compound was evaluated for ouabain-induced arrhythmia in anesthetized adult male mongrel dogs. Both ouabain and compound are administered intravenously; NA means not effective. The class given is functional, organism-based. The note with it: Canis lupus familiaris. Put shortly:
as §1

For experiment [8], the species on record is Cavia porcellus. Description: Anticholinergic activity is assessed in guinea pig ileum at 10 uM. The class given is functional. The note with it: read-out: pA2 (converted). The procedure, abridged:
as §2

Results on 34 compounds are retold here after ChEMBL document CHEMBL1122619, “Synthesis and antiarrhythmic and parasympatholytic properties of substituted phenols. 2. Amides” (J Med Chem, 1984).

Active and inactive are the calls of the source. The calls are words filed in the database; no cut-off is given here.

For orientation: Inhibition means the share of the control response that was lost under treatment. Low values mean little suppression, high ones strong suppression. Take `Cl.Cl.O=C(NCc1cc(CN2CCCC2)c(O)c(CN2CCCC2)c1)c1ccc(Cl)cc1`: the Inhibition in the experiment listed under Cavia porcellus [1] was 56%. The same compound registered a Dose in the experiment on Canis familiaris [2] of 3.7 mg/kg.
Regarding `O=C(Nc1cc(CN2CCCC2)c(O)c(CN2CCCC2)c1)c1ccc([N+](=O)[O-])cc1`, the Inhibition in the experiment filed under Cavia porcellus [1] is given as 24%. The compound also had a Dose in the experiment with Canis familiaris [2] of 11 mg/kg.
For `COc1ccccc1C(=O)Nc1cc(CN2CCCC2)c(O)c(CN2CCCC2)c1.Cl.Cl` the same measures were 31% and 3 mg/kg.
Regarding `Cc1ccccc1C(=O)Nc1cc(CN2CCCC2)c(O)c(CN2CCCC2)c1.Cl.Cl`, the Kb in the experiment filed under Cavia porcellus [3] is 19.5 µM. The Inhibition in the experiment filed under Cavia porcellus [1] came to 9%. The Dose in the experiment with Canis familiaris [2] is 2.7 mg/kg.
Regarding `O=C(Nc1cc(CN2CCCC2)c(O)c(CN2CCCC2)c1)c1ccccc1`, the Kb in the experiment listed under Cavia porcellus [4] was 10 µM. The same compound returned an Inhibition in the experiment filed under Cavia porcellus [1] of 30%. In addition, the Dose in the experiment with Canis familiaris [2] was determined as 3.4 mg/kg.
Take `COc1cc(C(=O)Nc2cc(CN3CCCC3)c(O)c(CN3CCCC3)c2)cc(OC)c1OC.Cl.Cl`: the Inhibition in the experiment listed under Cavia porcellus [1] was 6%. For the same compound, the DOSE result in the experiment with Canis familiaris [5] was “inactive”.
Regarding `CC(C)N(CCC(C(N)=O)(c1ccccc1)c1ccccn1)C(C)C` (stereo not given) [DISOPYRAMIDE], the Kb in the experiment filed under Cavia porcellus [4] was 0.363 µM. The compound also showed an Inhibition in the experiment filed under Cavia porcellus [1] of 81%. The same compound gave a Dose in the experiment with Canis familiaris [2] of 4.4 mg/kg.
`Cc1ccsc1C(=O)Nc1cc(CN2CCCC2)c(O)c(CN2CCCC2)c1` yielded a Dose in the experiment on Canis familiaris [2] of 1.6 mg/kg.
As for `Cl.Cl.O=C(Nc1cc(CN2CCCC2)c(O)c(CN2CCCC2)c1)c1cccc(Cl)c1`, the Inhibition in the experiment filed under Cavia porcellus [1] is 37%. The same compound yielded a Dose in the experiment on Canis familiaris [2] of 3.8 mg/kg.
Turning to `Nc1ccc(C(=O)Nc2cc(CN3CCCC3)c(O)c(CN3CCCC3)c2)cc1`, the Inhibition in the experiment filed under Cavia porcellus [1] is 0%. Moreover, in the experiment on Canis familiaris [2], the Dose worked out at 4.5 mg/kg.
For `O=C(Nc1cc(CN2CCCC2)c(O)c(CN2CCCC2)c1)c1ccc(C(F)(F)F)cc1`, in that order: 42% and 5.3 mg/kg.
On to `Oc1c(CN2CCCC2)cc(Nc2ncnc3ccccc23)cc1CN1CCCC1` [CHANGROLIN], for which, in the experiment filed under Cavia porcellus [1], the Inhibition was 43%. This compound also came in with a Dose in the experiment with Canis familiaris [2] of 5.5 mg/kg.
Consider `Cl.Cl.O=C(NCc1cc(CN2CCCC2)c(O)c(CN2CCCC2)c1)c1ccc(C(F)(F)F)cc1`, for which, in the experiment listed under Cavia porcellus [1], the Inhibition is 50%. Moreover, the Dose in the experiment with Canis familiaris [2] is 4.5 mg/kg.
The compound `O=C(Nc1cc(CN2CCCC2)c(O)c(CN2CCCC2)c1)c1ccccc1Cl` yielded an Inhibition in the experiment filed under Cavia porcellus [1] of 0%. Moreover, in the experiment on Canis familiaris [2], the Dose worked out at 5 mg/kg. The Kb in the experiment filed under Cavia porcellus [6] is 7.59 µM.
`Cl.Cl.O=C(NCc1cc(CN2CCCC2)c(O)c(CN2CCCC2)c1)c1ccccc1Cl`: the Inhibition in the experiment filed under Cavia porcellus [1] was found to be 19%. For the same compound, in the experiment with Canis familiaris [2], the Dose came out at 2.5 mg/kg. For the same compound, the Kb in the experiment listed under Cavia porcellus [6] was 12 µM.
For `Cl.Cl.O=C(Nc1cc(CN2CCCC2)c(O)c(CN2CCCC2)c1)c1ccccc1C(F)(F)F`, in the experiment filed under Cavia porcellus [1], the Inhibition stood at 0%. In the experiment with Canis familiaris [2], this compound returned a Dose of 6.5 mg/kg. Also, the Kb in the experiment listed under Cavia porcellus [6] was 17.4 µM.
As for `O=C(NCc1cc(CN2CCCC2)c(O)c(CN2CCCC2)c1)c1ccccc1`, the Inhibition in the experiment listed under Cavia porcellus [1] turned out to be 34%. In addition, in the experiment with Canis familiaris [2], the Dose came out at 3 mg/kg.
`O=C(Nc1cc(CN2CCCC2)c(O)c(CN2CCCC2)c1)c1ccc(Cl)cc1`: in the experiment filed under Cavia porcellus [1], the Inhibition turned out to be 49%. The same compound gave a Dose in the experiment on Canis familiaris [2] of 1.5 mg/kg.
`O=C(Cc1cccs1)Nc1cc(CN2CCCC2)c(O)c(CN2CCCC2)c1` showed an Inhibition in the experiment listed under Cavia porcellus [1] of 13%. Further, the DOSE entry in the experiment with Canis familiaris [7] was “Not effective”.
Compound `C=C[C@H]1CN2CC[C@H]1C[C@@H]2[C@@H](O)c1ccnc2ccc(OC)cc12` [QUINIDINE] displayed an Inhibition in the experiment listed under Cavia porcellus [1] of 62%. In the experiment on Canis familiaris [2], this compound displayed a Dose of 10.5 mg/kg. Further, the Kb in the experiment filed under Cavia porcellus [8] was 1 µM.
In the experiment filed under Cavia porcellus [1], `COc1ccc(C(=O)Nc2cc(CN3CCCC3)c(O)c(CN3CCCC3)c2)cc1` returned an Inhibition of 24%. Further, the Dose in the experiment with Canis familiaris [2] is 7.3 mg/kg.
For `Cl.Cl.O=C(NCc1cc(CN2CCCC2)c(O)c(CN2CCCC2)c1)c1cccc(Cl)c1`, in that order: 78% and 9 mg/kg.
In turn, `Cl.Cl.O=C(NCc1cc(CN2CCCC2)c(O)c(CN2CCCC2)c1)c1ccccc1C(F)(F)F` showed an Inhibition in the experiment filed under Cavia porcellus [1] of 8%. Further, in the experiment with Canis familiaris [2], the Dose was found to be 1.9 mg/kg.
Turning to `Cc1ccc(C(=O)Nc2cc(CN3CCCC3)c(O)c(CN3CCCC3)c2)s1`, in the experiment with Canis familiaris [2], the Dose was 4.3 mg/kg.
In turn, `Cc1cccc(C)c1C(=O)Nc1cc(CN2CCCC2)c(O)c(CN2CCCC2)c1.Cl.Cl` had an Inhibition in the experiment filed under Cavia porcellus [1] of 15%. Besides, in the experiment with Canis familiaris [2], the Dose was determined as 3.2 mg/kg. The Kb in the experiment filed under Cavia porcellus [6] was 5.5 µM.
Regarding `Cl.Cl.O=C(Nc1cc(CN2CCCC2)c(O)c(CN2CCCC2)c1)c1ccc(Cl)cc1Cl`, the Inhibition in the experiment listed under Cavia porcellus [1] was found to be 11%. The DOSE result in the experiment on Canis familiaris [7] is “Not effective”.
As for `O=C(Nc1cc(CN2CCCC2)c(O)c(CN2CCCC2)c1)c1cc(Br)sc1Br`, in the experiment on Canis familiaris [2], the Dose was 4.3 mg/kg.
`Cl.O=C(Nc1cc(CN2CCCC2)c(O)c(CN2CCCC2)c1)c1cccc(C(F)(F)F)c1`: the Inhibition in the experiment listed under Cavia porcellus [1] turned out to be 62%. In the experiment on Canis familiaris [2], this compound gave a Dose of 2.3 mg/kg.
In turn, `Cl.Cl.O=C(Nc1cc(CN2CCCC2)c(O)c(CN2CCCC2)c1)c1c(Cl)cccc1Cl` registered an Inhibition in the experiment filed under Cavia porcellus [1] of 14%. The same compound registered a Dose in the experiment on Canis familiaris [2] of 4.6 mg/kg. The Kb in the experiment listed under Cavia porcellus [6] is 4.68 µM.
With `O=C(Nc1cc(CN2CCCC2)c(O)c(CN2CCCC2)c1)c1cccs1`, the Kb in the experiment filed under Cavia porcellus [3] was 15.8 µM. The Inhibition in the experiment listed under Cavia porcellus [1] was 44%. Besides, in the experiment on Canis familiaris [2], the Dose came out at 2 mg/kg.
As for `Cc1ccc(C(=O)Nc2cc(CN3CCCC3)c(O)c(CN3CCCC3)c2)cc1`, the Inhibition in the experiment filed under Cavia porcellus [1] was 22%. The Dose with Canis familiaris [2] came out at 3 mg/kg.
For `CCN(CC)CCNC(=O)c1ccc(N)cc1` [PROCAINAMIDE] the same measures were 0% and 29 mg/kg.
As for `Cc1cccc(C(=O)Nc2cc(CN3CCCC3)c(O)c(CN3CCCC3)c2)c1.Cl.Cl`, the Inhibition in the experiment filed under Cavia porcellus [1] is on record as 32%. Further, in the experiment with Canis familiaris [2], the Dose amounted to 5.2 mg/kg.
`Cl.Cl.O=C(NCc1cc(CN2CCCC2)c(O)c(CN2CCCC2)c1)c1cccc(C(F)(F)F)c1` came in with an Inhibition in the experiment listed under Cavia porcellus [1] of 72%. Moreover, the Dose in the experiment with Canis familiaris [2] came out at 5.5 mg/kg.
